The source of these data is ChEMBL document CHEMBL3608276, “Phenolic Compounds from the Leaves and Twigs of Osteomeles schwerinae That Inhibit Rat Lens Aldose Reductase and Vessel Dilation in Zebrafish Larvae” (J Nat Prod, 2015).

pIC50: −log10 of the molar value. Where only a bound is given, the exact number is not on record here.

Data set [1] addresses Aldo-keto reductase family 1 member B1 (Rattus norvegicus, UniProt P07943). In words: Inhibition of Sprague-Dawley rat lense aldose reductase using DL-glyceraldehyde as substrate by spectrofluorometric analysis. The gist of the method: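 Crude enzyme from lenses of 8-week-old Sprague–Dawley rats (100–150 g), homogenized in 135 mM Na,K-phosphate pH 7.0 with 0.5 mM PMSF and 10 mM 2-mercaptoethanol; 100000g supernatant used. Reaction in 135 mM phosphate pH 7.0, 100 mM Li2SO4, 0.03 mM NADPH, 1 mM DL-glyceraldehyde at 37 °C, NADPH-started, HCl-stopped. NADP converted with NaOH/imidazole at 60 °C 10 min; fluorescence ex 360/em 460 nm. IC50 from log-concentration regression of remaining activity; 100 μM cutoff.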

The species named for data set [2] is Danio rerio. In words: Toxicity in zebrafish embryo up to 20 uM. The data set is classed as organism-based. Particulars: in vivo.
The species entered for data set [3] is Danio rerio. In words: Reduction of high glucose-induced dilation of hyaloid-retinal vessel in flk:EGFP transgenic zebrafish embryo at 10 uM treated for day 3 to 6 postfertilization measured on day 6 by stereomicroscopic analysis relative to control. Format: functional. More on the design: scale not given: the % may be the effect or the level left. The method, boiled down:
(§1)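 flk:EGFP embryos, five per well at 3 dpf in egg water with 130 mM glucose, exposed to compound 3–6 dpf. Fixed in 4% paraformaldehyde at 6 dpf, lenses with vessels isolated by 3% trypsin (0.2 M Tris-HCl pH 7.8) 80 min at 37 °C. Hyaloid vessel diameter near the optic disc measured three times per lens, 10 larvae per group, triplicate; mean ± SEM, ANOVA/Dunnett versus high-glucose group.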

For data set [4], the species on record is Danio rerio. In words: Reduction of high glucose-induced dilation of hyaloid-retinal vessels in flk:EGFP transgenic zebrafish embryo at 20 uM treated for day 3 to 6 postfertilization measured on day 6 by stereomicroscopic analysis relative to control. Format: functional. On the set-up: scale not given: the % may be the effect or the level left. The gist of the method:
as §1

On to `COc1cc(O)cc(-c2ccc(O)c(O)c2)c1`, for which, in data set [1], the pIC50 (commonly −log10 of the IC50, conventionally taken in molar units) was 4.86. In addition, the Activity entry in data set [2] is “Non-toxic”; in data set [3] it was 95%; in data set [4], 99%.

Compound `COc1cc(O[C@@H]2O[C@H](CO)[C@@H](O)[C@H](O)[C@H]2O)cc(-c2ccc(O)c(O)c2)c1` showed a pIC50 in data set [1] of 5.25. Moreover, the Activity entry in data set [2] is “Non-toxic”.

`COc1cc(OC)cc(-c2ccc(O)c(O[C@@H]3O[C@H](CO)[C@@H](O)[C@H](O)[C@H]3O)c2)c1` gave a pIC50 in data set [1] of 5.42. Further, the Activity entry in data set [2] was “Non-toxic”.

`COc1cc([C@H]2O[C@H](c3cc(OC)c(O)c(OC)c3)[C@@H](CO[C@@H]3O[C@@H](C)[C@H](O)[C@@H](O)[C@H]3O)[C@@H]2CO)cc(OC)c1O` showed a pIC50 in data set [1] of under 4.00.

`O=C(O)CC1(CC(=O)O)CCCC1` had a pIC50 in data set [1] of 4.54.

`COc1cc([C@H]2O[C@H](c3cc(OC)c(O)c(OC)c3)[C@@H](CO)[C@@H]2CO)cc(OC)c1O` [HUAZHONGILEXIN] showed a pIC50 in data set [1] of under 4.00.
